Test results: ChEMBL document CHEMBL4373698, “Biosynthesis of Nonimmunosuppressive FK506 Analogues with Antifungal Activity” (J Nat Prod, 2019)
Values after ≈ are worked out from the molar mass of the structure shown. Active and inactive are the calls of the source. No cut-off for these calls is given here.

How the values were obtained:
[1] = test system: Aspergillus fumigatus; experiment: Antifungal activity against Aspergillus fumigatus Af293 after 48 hrs by EUCAST-based microdilution assay; format: functional, organism-based; details: Af293, 48 h
Method in brief: (§1)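 Af293 conidia at 10^5/mL in RPMI (8.4 g/L RPMI1640, 34.5 g/L MOPS, 20 g/L dextrose, pH 7) per EUCAST broth microdilution; 2-fold serial dilutions from 10 μg/mL; 35 °C, 48 h; OD600 read. % growth versus no-inhibitor wells after medium-only background subtraction; IC50 derived from growth curves.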

[2] = Immunosuppressive activity against […] mouse CD4-positive T cell cells assessed as inhibition of CD3/CD28-induced cell proliferation after 72 hrs by FACS analysis
Method in brief: (§2)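 Spleen cells from 6–8-week B6J mice, red cells lysed; CD4+ T cells labelled with CellTrace Violet at isolation. Stimulated with anti-CD3/CD28 beads with compound for 72 h; stained for CD4 and CD44 plus near-IR live/dead dye; proliferation read by flow cytometry; IC50 from curves.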

[3] = test system: Candida albicans; experiment: Antifungal activity against Candida albicans SC5314 after 24 hrs by XTT assay; format: functional, organism-based; details: SC5314, 24 h
Method in brief: (§3)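 SC5314 grown in YPD at 30 °C for 16 h, washed twice and resuspended in PBS. Seeded at 1.25 × 10^5 cells per well in 100% FBS with 2-fold dilutions from 10 μg/mL; 37 °C, 24 h. XTT (500 μg/mL in PBS, menadione final 10 μM) added, 2 h at 37 °C in the dark; OD490 read; IC50.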

[4] = test system: Cryptococcus neoformans; experiment: Antifungal activity against Cryptococcus neoformans H99 after 48 hrs by EUCAST-based microdilution assay; format: functional, organism-based; details: var grubii H99 
Method in brief: (§4)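 H99 grown in YPD at 30 °C for 20 h, then seeded at OD600 0.01 in RPMI-MOPS-dextrose pH 7 (EUCAST microdilution). Analogues added as 2-fold dilutions from 10 μg/mL; 37 °C, 48 h; OD600 read. Growth expressed relative to no-inhibitor wells after background subtraction; IC50 calculated.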

[5] = test system: Cryptococcus neoformans; experiment: Synergistic antifungal activity against Cryptococcus neoformans H99 assessed as FIC index in presence of fluconazole after 48 hrs by checker board assay; format: functional, var grubii H99
Method in brief: (§5)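 Checkerboard with fluconazole: H99 grown overnight in YPD at 30 °C, seeded at OD600 0.01 in RPMI 1640 per EUCAST. Test agent 2-fold serially diluted. FIC index calculated per strain; ≤0.5 synergy, >0.5–1.0 additive, >1.0–2.0 no interaction, >2.0 antagonism.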

[6] = test system: Cryptococcus neoformans; experiment: Synergistic antifungal activity against Cryptococcus neoformans H99 in presence of 1.25 ug/ml fluconazole after 48 hrs by checker board assay; format: functional, organism-based; details: var grubii H99 
[7] = test system: Cryptococcus neoformans; experiment: Antifungal activity against Cryptococcus neoformans harboring frr1 deletion mutant at 30 ug/ml; format: functional, organism-based
[8] = test system: Aspergillus fumigatus; experiment: Antifungal activity against Aspergillus fumigatus Af293; format: functional, organism-based; method in brief: as §1
[9] = test system: Candida albicans; experiment: Antifungal activity against Candida albicans SC5314; format: functional, organism-based; method in brief: as §3
[10] = Immunosuppressive activity against […] mouse CD4-positive T cells assessed as inhibition of CD3/CD28-induced cell proliferation; method in brief: as §2
[11] = test system: Cryptococcus neoformans; experiment: Antifungal activity against Cryptococcus neoformans H99; format: functional, organism-based; details: var grubii H99; method in brief: as §4
[12] = test system: Cryptococcus neoformans; experiment: Synergistic antifungal activity against Cryptococcus neoformans H99 assessed as FIC index in presence of fluconazole; format: functional, var grubii H99; method in brief: as §5
[13] = test system: Cryptococcus neoformans; experiment: Synergistic antifungal activity against Cryptococcus neoformans H99 in presence of 2.5 ug/ml fluconazole after 48 hrs by checker board assay; format: functional, organism-based; details: var grubii H99 

| SMILES | IC50 [1] | IC50 [2] | IC50 [3] | IC50 [4] | further results |
| --- | --- | --- | --- | --- | --- |
| CO[C@H]1C[C@@H](C)C/C(C)=C/[C@@H](C)C(=O)C[C@H](O)[C@@H](C)[C@@H](/C(C)=C/[C@@H]2CC[C@@H](O)[C@H](O)C2)OC(=O)[C@@H]2CCCCN2C(=O)C[C@]2(O)O[C@H]1[C@@H](OC)C[C@H]2C | > 50 µg/mL | 3.38 µg/mL (≈ 4.5 µM) | 837 µg/mL (≈ 1120 µM) | 54.5 µg/mL (≈ 72.7 µM) | – |
| CC[C@@H]1/C=C(\C)C[C@H](C)C[C@H](OC)[C@H]2O[C@@](O)(C(=O)C(=O)N3CCCC[C@H]3C(=O)O[C@H](/C(C)=C/[C@@H]3CC[C@@H](O)[C@H](OC)C3)[C@H](C)[C@@H](O)CC1=O)[C@H](C)C[C@@H]2OC [ASCOMYCIN] | – | – | – | – | fractional inhibitory concentration index (FICI) [5]: 0.5 |
| C=CC[C@@H]1/C=C(\C)C[C@H](C)C[C@H](OC)[C@H]2O[C@@](O)(CC(=O)N3CCC[C@H]3C(=O)O[C@H](/C(C)=C/[C@@H]3CC[C@@H](O)[C@H](O)C3)[C@H](C)[C@@H](O)CC1=O)[C@H](C)C[C@@H]2OC | > 50 µg/mL | 0.886 µg/mL (≈ 1.16 µM) | 3440 µg/mL (≈ 4520 µM) | 221 µg/mL (≈ 290 µM) | – |
| CC[C@@H]1/C=C(\C)C[C@H](C)C[C@H](OC)[C@H]2O[C@@](O)(CC(=O)N3CCCC[C@H]3C(=O)O[C@H](/C(C)=C/[C@@H]3CC[C@@H](O)[C@H](O)C3)[C@H](C)[C@@H](O)CC1=O)[C@H](C)C[C@@H]2OC | 307 µg/mL (≈ 402 µM) | 0.258 µg/mL (≈ 0.338 µM) | 2.85 µg/mL (≈ 3.73 µM) | 3.3 µg/mL (≈ 4.32 µM) | IC50 [6]: 0.0625 µg/mL; fractional inhibitory concentration index (FICI) [5]: 0.19; Activity [7]: inactive |
| CCC[C@@H]1/C=C(\C)C[C@H](C)C[C@H](OC)[C@H]2O[C@@](O)(CC(=O)N3CCCC[C@H]3C(=O)O[C@H](/C(C)=C/[C@@H]3CC[C@@H](O)[C@H](O)C3)[C@H](C)[C@@H](O)CC1=O)[C@H](C)C[C@@H]2OC | > 50 µg/mL | 0.0459 µg/mL (≈ 0.059 µM) | 4.26 µg/mL (≈ 5.48 µM) | 8.85 µg/mL (≈ 11.4 µM) | – |
| CCC[C@@H]1/C=C(\C)C[C@H](C)C[C@H](OC)[C@H]2O[C@@](O)(CC(=O)N3CCCC[C@H]3C(=O)O[C@H](/C(C)=C/[C@@H]3CC[C@@H](O)[C@H](OC)C3)[C@H](C)[C@@H](O)CC1=O)[C@H](C)C[C@@H]2OC | 14.1 µg/mL (≈ 17.8 µM) | 0.0255 µg/mL (≈ 0.0323 µM) | 0.817 µg/mL (≈ 1.03 µM) | 0.151 µg/mL (≈ 0.191 µM) | – |
| C=CC[C@@H]1/C=C(\C)C[C@H](C)C[C@H](OC)[C@H]2O[C@@](O)(C(=O)C(=O)N3CCCC[C@H]3C(=O)O[C@H](/C(C)=C/[C@@H]3CC[C@@H](O)[C@H](O)C3)[C@H](C)[C@@H](O)CC1=O)[C@H](C)C[C@@H]2OC | – | – | – | – | IC50 [8]: 0.165 µg/mL (≈ 0.209 µM); IC50 [9]: 0.106 µg/mL (≈ 0.134 µM); IC50 [10]: 0.246 ng/mL (≈ 0.000311 µM); IC50 [11]: 0.005 µg/mL (≈ 0.00633 µM) |
| CO[C@H]1C[C@@H](C)C/C(C)=C/[C@@H](C)C(=O)C[C@H](O)[C@@H](C)[C@@H](/C(C)=C/[C@@H]2CC[C@@H](O)[C@H](OC)C2)OC(=O)[C@@H]2CCCCN2C(=O)C[C@]2(O)O[C@H]1[C@@H](OC)C[C@H]2C | 230 µg/mL (≈ 302 µM) | 1.98 µg/mL (≈ 2.6 µM) | 6.07 µg/mL (≈ 7.95 µM) | 2.47 µg/mL (≈ 3.23 µM) | IC50 [6]: 0.125 µg/mL; fractional inhibitory concentration index (FICI) [5]: 0.5; Activity [7]: inactive |
| CC[C@@H]1/C=C(\C)C[C@H](C)C[C@H](OC)[C@H]2O[C@@](O)(C(=O)C(=O)N3CCCC[C@H]3C(=O)O[C@H](/C(C)=C/[C@@H]3CC[C@@H](O)[C@H](O)C3)[C@H](C)[C@@H](O)CC1=O)[C@H](C)C[C@@H]2OC | 12.2 µg/mL (≈ 15.7 µM) | 0.00327 µg/mL (≈ 0.00421 µM) | 0.079 µg/mL (≈ 0.102 µM) | 0.027 µg/mL (≈ 0.0347 µM) | – |
| C=CC[C@@H]1/C=C(\C)C[C@H](C)C[C@H](OC)[C@H]2O[C@@](O)(CC(=O)N3CCCC[C@H]3C(=O)O[C@H](/C(C)=C/[C@@H]3CC[C@@H](O)[C@H](O)C3)[C@H](C)[C@@H](O)CC1=O)[C@H](C)C[C@@H]2OC | – | – | – | – | IC50 [8]: 29.8 µg/mL (≈ 38.4 µM); IC50 [9]: 2.8 µg/mL (≈ 3.6 µM); IC50 [10]: 15.1 ng/mL (≈ 0.0194 µM); IC50 [11]: 0.154 µg/mL (≈ 0.198 µM) |
| C=CC[C@@H]1/C=C(\C)C[C@H](C)C[C@H](OC)[C@H]2O[C@@](O)(C(=O)C(=O)N3CCCC[C@H]3C(=O)O[C@H](/C(C)=C/[C@@H]3CC[C@@H](O)[C@H](OC)C3)[C@H](C)[C@@H](O)CC1=O)[C@H](C)C[C@@H]2OC [TACROLIMUS ANHYDROUS] | – | – | – | – | IC50 [8]: 0.015 µg/mL (≈ 0.0187 µM); IC50 [9]: 0.005 µg/mL (≈ 0.00622 µM); fractional inhibitory concentration index (FICI) [12]: 0.38; IC50 [10]: 0.027 ng/mL (≈ 3.36e-05 µM); IC50 [11]: 0.001 µg/mL (≈ 0.00124 µM) |
| CC[C@@H]1/C=C(\C)C[C@H](C)C[C@H](OC)[C@H]2O[C@@](O)(CC(=O)N3CCCC[C@H]3C(=O)O[C@H](/C(C)=C/[C@@H]3CC[C@@H](O)[C@H](OC)C3)[C@H](C)[C@@H](O)CC1=O)[C@H](C)C[C@@H]2OC | 7.82 µg/mL (≈ 10.1 µM) | 0.025 µg/mL (≈ 0.0321 µM) | 0.662 µg/mL (≈ 0.851 µM) | 0.355 µg/mL (≈ 0.456 µM) | IC50 [13]: 0.031 µg/mL; fractional inhibitory concentration index (FICI) [5]: 0.19; Activity [7]: inactive |
| C=CC[C@@H]1/C=C(\C)C[C@H](C)C[C@H](OC)[C@H]2O[C@@](O)(CC(=O)N3CCCC[C@H]3C(=O)O[C@H](/C(C)=C/[C@@H]3CC[C@@H](O)[C@H](OC)C3)[C@H](C)[C@@H](O)CC1=O)[C@H](C)C[C@@H]2OC | – | – | – | – | IC50 [8]: 24.2 µg/mL (≈ 30.6 µM); IC50 [9]: 0.963 µg/mL (≈ 1.22 µM); IC50 [10]: 0.513 ng/mL (≈ 0.000649 µM); IC50 [11]: 0.036 µg/mL (≈ 0.0456 µM) |
| CCC[C@@H]1/C=C(\C)C[C@H](C)C[C@H](OC)[C@H]2O[C@@](O)(C(=O)C(=O)N3CCCC[C@H]3C(=O)O[C@H](/C(C)=C/[C@@H]3CC[C@@H](O)[C@H](O)C3)[C@H](C)[C@@H](O)CC1=O)[C@H](C)C[C@@H]2OC | 0.415 µg/mL (≈ 0.524 µM) | 0.00172 µg/mL (≈ 0.00218 µM) | 0.059 µg/mL (≈ 0.0745 µM) | 0.033 µg/mL (≈ 0.0417 µM) | – |
